ChEMBL document CHEMBL3244271, “Synthetic sulfur-containing amino acids. Inhibition of transport systems in S37 ascites tumor cells” (J Med Chem, 1978)

Key:
Format in all cases: cell-based
S37 [1] = experiment: Inhibition of L-type amino acid transporter-mediated [3H]-L-histidine uptake in mouse S37 cells assessed as residual activity at 5 mM after 2 mins by liquid scintillation counting analysis relative to control
S37 [2] = experiment: Inhibition of A-type amino acid transporter-mediated [3H]-L-histidine uptake in mouse S37 cells assessed as residual activity at 5 mM after 2 mins by liquid scintillation counting analysis relative to control
S37 [3] = experiment: Inhibition of L-type amino acid transporter-mediated [3H]-L-histidine uptake in mouse S37 cells assessed as residual activity at 10 mM after 2 mins by liquid scintillation counting analysis relative to control
Summary of the method: (§1)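 Mouse-passaged S37 ascites cells were collected 6-8 days post-transplant, washed three times and resuspended in modified Krebs-Ringer phosphate buffer. L-system uptake used [3H]-L-histidine at 0.1 mM for 2 min at 20 °C. Incubation ended on pouring into chilled buffer, followed by three centrifugations to remove entrained label. Pellet wet weight was recorded, the EtOH lysate was scintillation-counted, and results are % of control, averaging duplicate runs on triplicate samples.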

S37 [4] = experiment: Inhibition of A-type amino acid transporter-mediated [3H]-L-histidine uptake in mouse S37 cells assessed as residual activity at 10 mM after 2 mins by liquid scintillation counting analysis relative to control
Summary of the method: (§2)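 S37 ascites tumor cells were harvested 6-8 days after transplanting about 0.3 mL of a 1:10 packed-cell suspension. Cells were washed three times in modified Krebs-Ringer phosphate buffer, resuspended, and incubated with [3H]-L-histidine at 10 mM (A system) for 2 min at 20 °C. Uptake was stopped in chilled buffer, and cells were spun, rinsed and weighed wet. Pellets were lysed in 95% EtOH and counted by scintillation. Results are % of control, with duplicate runs on triplicate samples.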

S37 [5] = experiment: Inhibition of L-type amino acid transporter-mediated [3H]-L-histidine uptake in mouse S37 cells assessed as residual activity after 2 mins by liquid scintillation counting analysis relative to control; summary of the method: as §1
S37 [6] = experiment: Inhibition of A-type amino acid transporter-mediated [3H]-L-histidine uptake in mouse S37 cells assessed as residual activity after 2 mins by liquid scintillation counting analysis relative to control; summary of the method: as §2

SMILES | Activity (S37 [1]) [%] | Activity (S37 [2]) [%] | Activity (S37 [3]) [%] | Activity (S37 [4]) [%] | also measured
O=C(O)[C@@H]1CSCCN1 | 51 | 73 |  |  | 
N[C@@H](CS)C(=O)O | 16 | 51 |  |  | 
O=C(O)[C@@H]1CSCN1 | 72 | 74 |  |  | 
O=C(O)C1NCCS1 (racemic) |  |  | 63 | 58 | 
NC1(C(=O)O)CCSCC1 |  |  |  |  | Activity (S37 [5]): 31%; Activity (S37 [6]): 81%
NC1CCSC1=O (stereo unspecified) |  |  | 96 | 119 | 
CCSCC[C@H](N)C(=O)O | 11 | 63 |  |  | 
CSCC[C@H](N)C(=O)O | 11 | 68 |  |  | 
CC1N[C@H](C(=O)O)CS1 (stereo partly specified) | 70 | 72 |  |  | 
CC1(C)N[C@H](C(=O)O)CS1 | 45 | 68 |  |  | 
NC(CCS)C(=O)O (racemic) |  |  | 6 | 55 | 
N[C@@H](CSCCSC[C@H](N)C(=O)O)C(=O)O | 52 | 70 |  |  | 
O=C(O)C1CCSCN1 (racemic) |  |  | 90 | 85 | 
